Test results published in ChEMBL document CHEMBL1153963, “Phenanthrene-based tylophorine-1 (PBT-1) inhibits lung cancer cell growth through the Akt and NF-kappaB pathways” (J Med Chem, 2009).
Values after ≈ are worked out from the molar mass of the structure shown.

Columns and labels:
[1] = Cytotoxicity against human CL1-0 cells assessed as growth inhibition after 48 hrs by MTS assay; assay type: functional, cell-based
Outline: (§1)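 Cells seeded in four replicates at 2×10^3 per well in complete RPMI 1640 with drug (0, 0.1, 0.25, 0.5, 0.75 µg/mL in the cell-line panel), 48 h at 37 °C, 5% CO2. Viability read by MTS reagent, absorbance at 490 nm, expressed as percent of untreated control; IC50 taken as concentration giving 50% growth inhibition.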

[2] = test system: CL1-0; test: Induction of apoptosis in human CL1-0 cells at 0.5 ug/mL after 24 hrs by propidium iodide and annexin V staining; assay type: functional
Outline: (§2)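 CL1-0 cells treated with increasing concentrations for 24 h, resuspended in Annexin-binding buffer, stained with Alexa Fluor 488 Annexin V and PI for 15 min at room temperature, analyzed by flow cytometry; single-stain controls set apoptotic and necrotic windows.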

[3] = test system: CL1-0; test: Effect on TNFRSF10B gene expression in human CL1-0 cells assessed as change in gene expression at 0.5 ug/mL after 24 hrs by DNA microarray relative to control; assay type: functional
Outline: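 Total RNA extracted from treated or untreated CL1-0 cells, mRNA isolated, hybridized to human DNA microarray; genes scored by statistically significant twofold expression difference versus untreated control; fold change given as mean ± SD.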

[4] = test system: CL1-0; test: Effect on PIK3CD gene expression in human CL1-0 cells assessed as change in gene expression at 0.5 ug/mL after 24 hrs by DNA microarray relative to control; assay type: functional
Outline: (§3)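 Total RNA from CL1-0 cells treated 24 h with 0.5 µg/mL drug or untreated; mRNA isolated and run on human DNA microarrays; genes with statistically significant twofold change versus control reported as fold change, mean ± SD.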

[5] = test system: CL1-0; test: Effect on IRAK1 gene expression in human CL1-0 cells assessed as change in gene expression by RT-PCR relative to control; assay type: functional
Outline: (§4)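 Real-time quantitative RT-PCR on CL1-0 RNA to validate microarray changes, SYBR Green chemistry with gene-specific primers, GAPDH as internal control; fold change versus untreated control reported as mean ± SD.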

[6] = test system: CL1-0; test: Effect on BCL2L1 gene expression in human CL1-0 cells assessed as change in gene expression by RT-PCR relative to control; assay type: functional; outline: as §4
[7] = test system: CL1-0; test: Induction of apoptosis in human CL1-0 cells at 0.25 ug/mL after 24 hrs by propidium iodide and annexin V staining; assay type: functional; outline: as §2
[8] = test system: CL1-0; test: Effect on MAP3K14 gene expression in human CL1-0 cells assessed as change in gene expression at 0.5 ug/mL after 24 hrs by DNA microarray relative to control; assay type: functional; outline: as §3
[9] = test system: CL1-0; test: Effect on BCL2L1 gene expression in human CL1-0 cells assessed as change in gene expression at 0.5 ug/mL after 24 hrs by DNA microarray relative to control; assay type: functional; outline: as §3
[10] = test system: CL1-0; test: Effect on TNFRSF10B gene expression in human CL1-0 cells assessed as change in gene expression by RT-PCR relative to control; assay type: functional
Outline: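 Microarray hits validated by real-time quantitative RT-PCR with SYBR Green chemistry and gene-specific primers; GAPDH used as internal control; fold change versus untreated control as mean ± SD.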

[11] = test system: CL1-0; test: Effect on PRKACA gene expression in human CL1-0 cells assessed as change in gene expression at 0.5 ug/mL after 24 hrs by DNA microarray relative to control; assay type: functional; outline: as §3
[12] = test system: CL1-0; test: Effect on AKT3 gene expression in human CL1-0 cells assessed as change in gene expression by RT-PCR relative to control; assay type: functional; outline: as §4
[13] = test system: NCI-H460; test: Cytotoxicity against human H460 cells assessed as growth inhibition after 48 hrs by MTS assay; assay type: functional, cell-based; conditions: NCI-H460, 48 h; outline: as §1
[14] = test system: A549; test: Cytotoxicity against human A549 cells assessed as growth inhibition after 48 hrs by MTS assay; assay type: functional, cell-based; conditions: A549, 48 h; outline: as §1
[15] = test system: CL1-0; test: Effect on NFKB1A gene expression in human CL1-0 cells assessed as change in gene expression by RT-PCR relative to control; assay type: functional; outline: as §4
[16] = Cytotoxicity against human CL1-5 cells assessed as growth inhibition after 48 hrs by MTS assay; assay type: functional, cell-based; conditions: CL1-5, 48 h; outline: as §1
[17] = test system: CL1-0; test: Effect on PRKACA gene expression in human CL1-0 cells assessed as change in gene expression by RT-PCR relative to control; assay type: functional; outline: as §4
[18] = test system: CL1-0; test: Effect on MAP3K14 gene expression in human CL1-0 cells assessed as change in gene expression by RT-PCR relative to control; assay type: functional; outline: as §4
[19] = test system: CL1-0; test: Effect on AKT3 gene expression in human CL1-0 cells assessed as change in gene expression at 0.5 ug/mL after 24 hrs by DNA microarray relative to control; assay type: functional; outline: as §3
[20] = test system: CL1-0; test: Effect on CFLAR gene expression in human CL1-0 cells assessed as change in gene expression by RT-PCR relative to control; assay type: functional; outline: as §4
[21] = test system: CL1-0; test: Effect on CFLAR gene expression in human CL1-0 cells assessed as change in gene expression at 0.5 ug/mL after 24 hrs by DNA microarray relative to control; assay type: functional; outline: as §3
[22] = test system: CL1-0; test: Effect on PPP3CA gene expression in human CL1-0 cells assessed as change in gene expression at 0.5 ug/mL after 24 hrs by DNA microarray relative to control; assay type: functional; outline: as §3
[23] = test system: CL1-0; test: Effect on PPP3CA gene expression in human CL1-0 cells assessed as change in gene expression by RT-PCR relative to control; assay type: functional; outline: as §4
[24] = test system: CL1-0; test: Effect on IRAK1 gene expression in human CL1-0 cells assessed as change in gene expression at 0.5 ug/mL after 24 hrs by DNA microarray relative to control; assay type: functional; outline: as §3
[25] = test system: CL1-0; test: Effect on PDK1 gene expression in human CL1-0 cells assessed as change in gene expression by RT-PCR relative to control; assay type: functional; outline: as §4
[26] = test system: CL1-0; test: Effect on PIK3CD gene expression in human CL1-0 cells assessed as change in gene expression by RT-PCR relative to control; assay type: functional; outline: as §4
[27] = test system: CL1-0; test: Effect on PDK1 gene expression in human CL1-0 cells assessed as change in gene expression at 0.5 ug/mL after 24 hrs by DNA microarray relative to control; assay type: functional; outline: as §3
[28] = test system: CL1-0; test: Induction of apoptosis in human CL1-0 cells at 0.75 ug/mL after 24 hrs by propidium iodide and annexin V staining; assay type: functional; outline: as §2
[29] = test system: CL1-0; test: Effect on NFKB1A gene expression in human CL1-0 cells assessed as change in gene expression at 0.5 ug/mL after 24 hrs by DNA microarray relative to control; assay type: functional; outline: as §3
[30] = test system: PC-9; test: Cytotoxicity against human PC9 cells assessed as growth inhibition after 48 hrs by MTS assay; assay type: functional, cell-based; conditions: PC-9, 48 h; outline: as §1
[31] = Homo sapiens, CL1-0, 48 h, read-out: IC50

COc1ccc2c(CN3CCN(CCO)CC3)cc3cc4c(cc3c2c1)OCO4
IC50 [1, 31]: > 2 mg/L

COc1ccc2c(CNCCCCCCO)cc3cc4c(cc3c2c1)OCO4
IC50 [1, 31]: > 2 mg/L

COc1ccc2c(CN3CCC(CO)CC3)cc3cc4c(cc3c2c1)OCO4.Cl
IC50 [1, 31]: 0.44 mg/L
IC50 ([1]; cl1-0): Dose-dependent effect

COc1ccc2c(CNCCCCCC(=O)O)cc3cc4c(cc3c2c1)OCO4
IC50 [1, 31]: > 2 mg/L

COc1ccc2c(CN3CCN(c4ccc(Cl)cc4)CC3)cc3cc4c(cc3c2c1)OCO4
IC50 [1, 31]: > 2 mg/L

COc1ccc2c(CN3CCC(C(=O)O)CC3)cc3cc4c(cc3c2c1)OCO4
IC50 [1, 31]: > 2 mg/L

COc1ccc2c(CN3CCC(CCO)CC3)cc3cc4c(cc3c2c1)OCO4.Cl
IC50 [1, 31]: 0.46 mg/L
IC50 ([1]; cl1-0): Dose-dependent effect

COc1ccc2c(CN3CCN(c4ccc(O)cc4)CC3)cc3cc4c(cc3c2c1)OCO4
IC50 [1, 31]: > 2 mg/L

COc1ccc2c(CN3CCC(CO)CC3)cc3cc4c(cc3c2c1)OCO4
Activity [2]: 9.56%
fold change (FC) [3]: 2.53
fold change (FC) [4]: 2.03
fold change (FC) [5]: 2.23
IC50 [1, 31]: 0.81 mg/L (≈ 2.13 µM)
IC50 ([1]; cl1-0): Dose-dependent effect
fold change (FC) [6]: 1.83
Activity [7]: 5.96%
fold change (FC) [8]: 2.25
fold change (FC) [9]: 2.7
fold change (FC) [10]: 1.71
fold change (FC) [11]: 5.38
fold change (FC) [12]: 1.61
IC50 [13]: 0.2 mg/L (≈ 0.527 µM)
IC50 [14]: 0.2 mg/L (≈ 0.527 µM)
fold change (FC) [15]: 6.8
IC50 [16]: 0.2 mg/L (≈ 0.527 µM)
fold change (FC) [17]: 1.39
fold change (FC) [18]: 2.94
fold change (FC) [19]: 0.48
fold change (FC) [20]: 2.8
fold change (FC) [21]: 3.01
fold change (FC) [22]: 2.53
fold change (FC) [23]: 5.31
fold change (FC) [24]: 2.1
fold change (FC) [25]: 0.56
fold change (FC) [26]: 1.69
fold change (FC) [27]: 0.26
Activity [28]: 11.03%
fold change (FC) [29]: 2.23
IC50 [30]: 0.2 mg/L (≈ 0.527 µM)

COc1ccc2c(CN3CCC(CCO)CC3)cc3cc4c(cc3c2c1)OCO4
IC50 [1, 31]: 0.37 mg/L (≈ 0.94 µM)
IC50 ([1]; cl1-0): Dose-dependent effect
